Results: ChEMBL document CHEMBL4732226, “Discovery of a potent G-protein-coupled receptor 119 agonist for the treatment of type 2 diabetes” (Bioorg Med Chem, 2021)

Tests used:
[1] = Toxicity in female Wistar rat assessed as ratio of heart to body weight at 200 mg/kg, po after 28 days (reference value: 0.38 +/- 0.037); type: organism-based; details: in vivo, 672 h, time 28 day
[2] = Toxicity in female Wistar rat assessed as ratio of brain to body weight at 200 mg/kg, po after 28 days (reference value: 1.1 +/- 0.078); type: organism-based; details: in vivo, 672 h, time 28 day
[3] = Toxicity in female Wistar rat assessed as ALT level at 100 mg/kg, po after 28 days (reference value: 21.28 +/- 2.31 U/L); type: organism-based; details: in vivo, 672 h, time 28 day
[4] = AUC(0 to t) in Wistar rat at 10 mg/kg, po up to 24 hrs; type: ADME, organism-based; set-up: route oral, dose 10 mg/kg, time <=24; details: in vivo
How it was run: (§1)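 Single oral dose at 10 mg/kg given to male Wistar rats and to Beagle dogs; bioavailability also determined in both species.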

[5] = Toxicity in female Wistar rat assessed as ALT level at 200 mg/kg, po after 28 days (reference value: 21.28 +/- 2.31 U/L); type: organism-based; details: in vivo, 672 h, time 28 day
[6] = Toxicity in male Wistar rat assessed as ALP level at 100 mg/kg, po after 28 days (reference value: 174.77 +/- 25.42 U/L); type: organism-based; details: in vivo, 672 h, time 28 day
[7] = Toxicity in female Wistar rat assessed as globulin level at 200 mg/kg, po after 28 days (reference value: 2.44 +/- 0.18 g/dl); type: organism-based; details: in vivo, 672 h, time 28 day
[8] = Toxicity in male Wistar rat assessed as globulin level at 200 mg/kg, po after 28 days (reference value: 2.62 +/- 0.12 g/dl); type: organism-based; details: in vivo, 672 h, time 28 day
[9] = Toxicity in female Wistar rat assessed as ratio of ovaries to body weight at 200 mg/kg, po after 28 days (reference value: 0.091 +/- 0.009); type: organism-based; details: in vivo, 672 h, time 28 day
[10] = Toxicity in female Wistar rat assessed as reduction in body weight at 100 to 400 mg/kg, po after 28 days; type: organism-based; details: in vivo, 672 h, dose 100-400 mg/kg, time 28 day
How it was run: (§2)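 Repeated-dose oral toxicity by gavage in Wistar rats, 10 males and 10 females per group, given 100, 200 or 400 mg/kg once daily for 28 days. Endpoints were clinical signs, mortality, neurobehaviour, food intake, ophthalmic examination and body weight. Animals were sacrificed on day 29 for blood biochemistry, organ-to-body weight ratios and histopathology.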

[11] = Toxicity in male Wistar rat assessed as ratio of brain to body weight at 100 mg/kg, po after 28 days (reference value: 0.766 +/- 0.038); type: organism-based; details: in vivo, 672 h, time 28 day
[12] = Tmax in Sprague-Dawley rat at 25 mg/kg, po up to 24 hrs; type: ADME, organism-based; details: in vivo
How it was run: (§3)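 Male SD rats fasted overnight, water ad libitum, fed 4 h after dosing. Single oral gavage of 25 mg/kg as a homogeneous suspension in 0.5% Tween 80 in 0.5% Na-CMC. Blood drawn into Na-heparin tubes at 0.25, 0.5, 1, 2, 4, 6, 8 and 24 h; plasma stored at -70°C. Parameters by non-compartmental analysis, with C0 taken as zero and BLQ samples set to zero.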

[13] = Toxicity in male Wistar rat assessed as ratio of heart to body weight at 200 mg/kg, po after 28 days (reference value: 0.333 +/- 0.036); type: organism-based; details: in vivo, 672 h, time 28 day
[14] = Toxicity in male Wistar rat assessed as ALT level at 100 mg/kg, po after 28 days (reference value: 30.47 +/- 2.63 U/L); type: organism-based; details: in vivo, 672 h, time 28 day
[15] = Toxicity in female Wistar rat assessed as urea level at 400 mg/kg, po after 28 days (reference value: 48.09 +/- 5.3 mg/dl); type: organism-based; details: in vivo, 672 h, time 28 day
[16] = Toxicity in female Wistar rat assessed as globulin level at 400 mg/kg, po after 28 days (reference value: 2.44 +/- 0.18 g/dl); type: organism-based; details: in vivo, 672 h, time 28 day
[17] = Half life in Sprague-Dawley rat at 25 mg/kg, po up to 24 hrs; type: ADME, organism-based; details: in vivo; how it was run: as §3
[18] = Toxicity in female Wistar rat assessed as ratio of thymus to body weight at 200 mg/kg, po after 28 days (reference value: 0.260 +/- 0.025); type: organism-based; details: in vivo, 672 h, time 28 day
[19] = Toxicity in female Wistar rat assessed as ALP level at 100 mg/kg, po after 28 days (reference value: 100.14 +/- 21.98 U/L); type: organism-based; details: in vivo, 672 h, time 28 day
[20] = Cmax in Sprague-Dawley rat at 25 mg/kg, po up to 24 hrs; type: ADME, organism-based; set-up: route oral, dose 25 mg/kg, time <=24; details: in vivo; how it was run: as §3
[21] = Toxicity in female Wistar rat assessed as ratio of ovaries to body weight at 100 mg/kg, po after 28 days (reference value: 0.091 +/- 0.009); type: organism-based; details: in vivo, 672 h, time 28 day
[22] = Toxicity in male Wistar rat assessed as urea level at 400 mg/kg, po after 28 days (reference value: 58.14 +/- 9.13 mg/dl); type: organism-based; details: in vivo, 672 h, time 28 day
[23] = Toxicity in female Wistar rat assessed as ratio of thymus to body weight at 100 mg/kg, po after 28 days (reference value: 0.260 +/- 0.025); type: organism-based; details: in vivo, 672 h, time 28 day
[24] = Toxicity in female Wistar rat assessed as AST level at 400 mg/kg, po after 28 days (reference value: 128.84 +/- 21.42 U/L); type: organism-based; details: in vivo, 672 h, time 28 day
[25] = Toxicity in female Wistar rat assessed as mortality up to 400 mg/kg, po after 28 days; type: organism-based; details: in vivo, 672 h, time 28 day; how it was run: as §2
[26] = Toxicity in male Wistar rat assessed as ALT level at 400 mg/kg, po after 28 days (reference value: 30.47 +/- 2.63 U/L); type: organism-based; details: in vivo, 672 h, time 28 day
[27] = Toxicity in male Wistar rat assessed as ALP level at 200 mg/kg, po after 28 days (reference value: 174.77 +/- 25.42 U/L); type: organism-based; details: in vivo, 672 h, time 28 day
[28] = Toxicity in male Wistar rat assessed as ratio of kidney to body weight at 200 mg/kg, po after 28 days (reference value: 0.787 +/- 0.078); type: organism-based; details: in vivo, 672 h, time 28 day
[29] = Toxicity in male Wistar rat assessed as ALP level at 400 mg/kg, po after 28 days (reference value: 174.77 +/- 25.42 U/L); type: organism-based; details: in vivo, 672 h, time 28 day
[30] = Toxicity in male Wistar rat assessed as ratio of adrenals to body weight at 400 mg/kg, po after 28 days (reference value: 0.020 +/- 0.003); type: organism-based; details: in vivo, 672 h, time 28 day
[31] = Toxicity in male Wistar rat assessed as ratio of testes to body weight at 400 mg/kg, po after 28 days (reference value: 1.248 +/- 0.073); type: organism-based; details: in vivo, 672 h, time 28 day
[32] = Toxicity in male Wistar rat assessed as ratio of thymus to body weight at 100 mg/kg, po after 28 days (reference value: 0.148 +/- 0.023); type: organism-based; details: in vivo, 672 h, time 28 day
[33] = Toxicity in female Wistar rat assessed as ratio of liver to body weight at 200 mg/kg, po after 28 days (reference value: 3.219 +/- 0.221); type: organism-based; details: in vivo, 672 h, time 28 day
[34] = Tmax in Beagle dog at 10 mg/kg, po up to 24 hrs; type: ADME, organism-based, Canis lupus familiaris; details: in vivo; how it was run: as §1
[35] = Toxicity in male Wistar rat assessed as AST level at 200 mg/kg, po after 28 days (reference value: 119.4 +/- 9.3 U/L); type: organism-based; details: in vivo, 672 h, time 28 day
[36] = Elimination rate constant in Sprague-Dawley rat at 25 mg/kg, po up to 24 hrs; type: ADME, organism-based; details: in vivo; how it was run: as §3

Cc1c(Oc2cccc(/C=C3\SC(=O)NC3=O)c2)ncnc1OC1CCN(C(=O)OC(C)(C)C)CC1
Ratio [1]: 0.394
Ratio [2]: 1.114
Activity [3]: 22.37 U/L
AUC(0-t) at 24 h [4]: 1770 ng·h/mL
Activity [5]: 22.2 U/L
Activity [6]: 152.22 U/L
Activity [7]: 2.42 g/dL
Activity [8]: 2.64 g/dL
Ratio [9]: 0.089
Activity [10]: Non-Toxic
Ratio [11]: 0.83
Tmax [12]: 1.75 h
Ratio [13]: 0.363
Activity [14]: 28.9 U/L
Activity [15]: 43.2 mg/dL
Activity [16]: 2.42 g/dL
half-life [17]: 3.09 h
Ratio [18]: 0.257
Activity [19]: 103.72 U/L
Cmax [20]: 4960 ng/mL
Ratio [21]: 0.089
Activity [22]: 51.15 mg/dL
Ratio [23]: 0.241
Activity [24]: 123.93 U/L
Activity [25]: Non-Toxic
Activity [26]: 29.6 U/L
Activity [27]: 164.68 U/L
Ratio [28]: 0.847
Activity [29]: 177.44 U/L
Ratio [30]: 0.023
Ratio [31]: 1.23
Ratio [32]: 0.167
Ratio [33]: 3.285
Tmax [34]: 3 h
Activity [35]: 116.98 U/L
k el at 24 h [36]: 9.17e-05 s⁻¹
